ChEMBL document CHEMBL1764997, “(Z)-3-butylidenephthalide from Ligusticum porteri , an α-glucosidase inhibitor” (J Nat Prod, 2011)
pIC50, pKi: −log10 of the molar value. Calls of active or inactive are those of the source. The rule behind the calls is not given here.

Key:
Mus musculus [1] = assay: Antidiabetic activity in streptozotocin-induced diabetic ICR mouse assessed as change in blood glucose level at 56.2 mg/kg after 2 hrs by oral sucrose tolerance test (RVb= -4.3 %); assay type: functional
In short: (§1)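 NAD (40 mg/kg ip) then STZ (100 mg/kg ip, 15 min later) diabetic male ICR mice, glucose >140 mg/dL after 7 days. Animals fasted 12 h, dosed orally in 0.05% Tween 80/saline, and given oral sucrose 2 g/kg 30 min later.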

Mus musculus [2] = assay: Antihyperglycemic activity in ICR mouse assessed as change in blood glucose level at 20 mg/kg after 1 hr by oral glucose tolerance test (RVb= 1.5 %); assay type: functional
Mus musculus [3] = assay: Antidiabetic activity in streptozotocin-induced diabetic ICR mouse assessed as change in blood glucose level at 56.2 mg/kg after 0.5 hr by oral sucrose tolerance test (RVb= 56 %); assay type: functional; in short: as §1
Mus musculus [4] = assay: Antihyperglycemic activity in ICR mouse assessed as change in blood glucose level at 10 mg/kg after 0.5 hr by oral glucose tolerance test (RVb= 59 %); assay type: functional
Mus musculus [5] = assay: Antihyperglycemic activity in ICR mouse assessed as change in blood glucose level at 10 mg/kg after 1.5 hrs by oral glucose tolerance test (RVb= 2.5 %); assay type: functional
Mus musculus [6] = assay: Antidiabetic activity in streptozotocin-induced diabetic ICR mouse assessed as change in blood glucose level at 31.2 mg/kg after 1 hr by oral glucose tolerance test (RVb= 10.3 %); assay type: functional
Mus musculus [7] = assay: Antihyperglycemic activity in ICR mouse assessed as change in blood glucose level at 10 mg/kg after 1 hr by oral glucose tolerance test (RVb= 1.5 %); assay type: functional
Mus musculus [8] = assay: Antidiabetic activity in streptozotocin-induced diabetic ICR mouse assessed as change in blood glucose level at 56.2 mg/kg after 1.5 hrs by oral sucrose tolerance test (RVb= 6.1 %); assay type: functional; in short: as §1
Mus musculus [9] = assay: Antidiabetic activity in streptozotocin-induced diabetic ICR mouse assessed as change in blood glucose level at 56.2 mg/kg after 0.5 hr by oral glucose tolerance test (RVb= 51.9 %); assay type: functional
Mus musculus [10] = assay: Antidiabetic activity in streptozotocin-induced diabetic ICR mouse assessed as change in blood glucose level at 10 mg/kg after 1 hr by oral sucrose tolerance test (RVb= 11.4 %); assay type: functional; in short: as §1
Mus musculus [11] = assay: Antidiabetic activity in streptozotocin-induced diabetic ICR mouse assessed as change in blood glucose level at 31.2 mg/kg after 0.5 hr by oral glucose tolerance test (RVb= 51.9 %); assay type: functional
Mus musculus [12] = species on record: Mus musculus; assay: Inhibition of alpha-glucosidase in streptozotocin-induced diabetic ICR mouse intestine assessed as lowering of blood glucose levels; assay type: functional, organism-based; in short: as §1
Mus musculus [13] = assay: Antihyperglycemic activity in ICR mouse assessed as change in blood glucose level at 20 mg/kg after 2 hrs by oral glucose tolerance test (RVb= -12 %); assay type: functional
Mus musculus [14] = assay: Antidiabetic activity in streptozotocin-induced diabetic ICR mouse assessed as change in blood glucose level at 10 mg/kg after 2 hrs by oral glucose tolerance test (RVb= -12.9 %); assay type: functional
Mus musculus [15] = assay: Antidiabetic activity in streptozotocin-induced diabetic ICR mouse assessed as change in blood glucose level at 31.2 mg/kg after 2 hrs by oral glucose tolerance test (RVb= -12.9 %); assay type: functional
Mus musculus [16] = assay: Antidiabetic activity in streptozotocin-induced diabetic ICR mouse assessed as change in blood glucose level at 10 mg/kg after 0.5 hr by oral glucose tolerance test (RVb= 51.9 %); assay type: functional
Mus musculus [17] = assay: Antidiabetic activity in streptozotocin-induced diabetic ICR mouse assessed as change in blood glucose level at 56.2 mg/kg after 1 hr by oral sucrose tolerance test (RVb= 11.4 %); assay type: functional; in short: as §1
Mus musculus [18] = assay: Antidiabetic activity in streptozotocin-induced diabetic ICR mouse assessed as change in blood glucose level at 10 mg/kg after 2 hrs by oral sucrose tolerance test (RVb= -4.3 %); assay type: functional; in short: as §1
Mus musculus [19] = assay: Antidiabetic activity in streptozotocin-induced diabetic ICR mouse assessed as change in blood glucose level at 56.2 mg/kg after 2 hrs by oral glucose tolerance test (RVb= -12.9 %); assay type: functional
Mus musculus [20] = assay: Antihyperglycemic activity in ICR mouse assessed as change in blood glucose level at 10 mg/kg after 2 hrs by oral glucose tolerance test (RVb= -12 %); assay type: functional
Mus musculus [21] = assay: Antidiabetic activity in streptozotocin-induced diabetic ICR mouse assessed as change in blood glucose level at 10 mg/kg after 1 hr by oral glucose tolerance test (RVb= 10.3 %); assay type: functional
Mus musculus [22] = assay: Antidiabetic activity in streptozotocin-induced diabetic ICR mouse assessed as change in blood glucose level at 56.2 mg/kg after 1 hr by oral glucose tolerance test (RVb= 10.3 %); assay type: functional
Mus musculus [23] = assay: Antihyperglycemic activity in ICR mouse assessed as change in blood glucose level at 20 mg/kg after 1.5 hrs by oral glucose tolerance test (RVb= 2.5 %); assay type: functional
Mus musculus [24] = assay: Antidiabetic activity in streptozotocin-induced diabetic ICR mouse assessed as change in blood glucose level at 10 mg/kg after 1.5 hrs by oral sucrose tolerance test (RVb= 6.1 %); assay type: functional; in short: as §1
Mus musculus [25] = assay: Antidiabetic activity in streptozotocin-induced diabetic ICR mouse assessed as change in blood glucose level at 31.2 mg/kg after 1.5 hrs by oral glucose tolerance test (RVb= 0.005 %); assay type: functional
Mus musculus [26] = assay: Antidiabetic activity in streptozotocin-induced diabetic ICR mouse assessed as change in blood glucose level at 10 mg/kg after 0.5 hr by oral sucrose tolerance test (RVb= 56 %); assay type: functional; in short: as §1
Mus musculus [27] = assay: Antidiabetic activity in streptozotocin-induced diabetic ICR mouse assessed as change in blood glucose level at 56.2 mg/kg after 1.5 hrs by oral glucose tolerance test (RVb= 0.005 %); assay type: functional
Mus musculus [28] = assay: Antihyperglycemic activity in ICR mouse assessed as change in blood glucose level at 20 mg/kg after 0.5 hr by oral glucose tolerance test (RVb= 59 %); assay type: functional
Mus musculus [29] = assay: Antidiabetic activity in streptozotocin-induced diabetic ICR mouse assessed as change in blood glucose level at 10 mg/kg after 1.5 hrs by oral glucose tolerance test (RVb= 0.005 %); assay type: functional
Alpha-glucosidase MAL62 = Alpha-glucosidase MAL62 (Saccharomyces cerevisiae, UniProt P07265); assay: (§2) Inhibition of yeast alpha-glucosidase assessed as inhibition of p-nitrophenyl-alpha-D-glucopyranoside substrate hydrolysis after 35 mins by spectroscopy
[30] = target: Alpha-glucosidase MAL62 (Saccharomyces cerevisiae) (UniProt P07265); assay: as §2
Mus musculus [31] = species on record: Mus musculus; assay: Antidiabetic activity in streptozotocin-induced diabetic ICR mouse assessed as lowering of blood glucose level by oral sucrose tolerance test; assay type: functional, organism-based; in short: as §1
Mus musculus [32] = assay: Antidiabetic activity in streptozotocin-induced diabetic ICR mouse assessed as change in blood glucose level at 5 mg/kg after 1.5 hrs by oral sucrose tolerance test (RVb= 6.1 %); assay type: functional; in short: as §1
Mus musculus [33] = assay: Antidiabetic activity in streptozotocin-induced diabetic ICR mouse assessed as change in blood glucose level at 5 mg/kg after 0.5 hr by oral sucrose tolerance test (RVb= 56 %); assay type: functional; in short: as §1
Mus musculus [34] = assay: Antidiabetic activity in streptozotocin-induced diabetic ICR mouse assessed as change in blood glucose level at 5 mg/kg after 2 hrs by oral sucrose tolerance test (RVb= -4.3 %); assay type: functional; in short: as §1
Mus musculus [35] = assay: Antidiabetic activity in streptozotocin-induced diabetic ICR mouse assessed as change in blood glucose level at 5 mg/kg after 1 hr by oral sucrose tolerance test (RVb= 11.4 %); assay type: functional; in short: as §1
Mus musculus [36] = species on record: Mus musculus; assay: Antidiabetic activity in streptozotocin-induced diabetic ICR mouse assessed as decrease in blood glucose levels by oral glucose tolerance test

Alpha-glucosidase MAL62 (Saccharomyces cerevisiae), sequence (P07265 whole entry): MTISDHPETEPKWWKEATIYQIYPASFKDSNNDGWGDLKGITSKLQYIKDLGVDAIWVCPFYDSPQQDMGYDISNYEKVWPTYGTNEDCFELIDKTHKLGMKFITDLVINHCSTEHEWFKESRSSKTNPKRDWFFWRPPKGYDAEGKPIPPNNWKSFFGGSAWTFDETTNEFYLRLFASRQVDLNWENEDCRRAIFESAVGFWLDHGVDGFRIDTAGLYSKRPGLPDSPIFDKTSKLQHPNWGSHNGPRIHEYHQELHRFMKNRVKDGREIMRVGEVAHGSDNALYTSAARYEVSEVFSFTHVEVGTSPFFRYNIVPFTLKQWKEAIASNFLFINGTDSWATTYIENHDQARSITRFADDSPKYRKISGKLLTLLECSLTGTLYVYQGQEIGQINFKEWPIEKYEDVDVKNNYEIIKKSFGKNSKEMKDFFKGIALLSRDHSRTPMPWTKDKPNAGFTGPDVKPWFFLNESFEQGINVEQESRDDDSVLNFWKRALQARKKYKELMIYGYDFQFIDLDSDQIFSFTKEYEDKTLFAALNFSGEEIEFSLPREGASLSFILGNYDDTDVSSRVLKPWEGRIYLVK
Alpha-glucosidase MAL62, sequence (P07265 whole entry): as above

Row | Activity [30] | SMILES | Activity (Mus musculus [2]) | Activity (Mus musculus [4]) | Activity (Mus musculus [5]) | Activity (Mus musculus [6]) | Activity (Mus musculus [7]) | Activity (Mus musculus [9]) | Activity (Mus musculus [11]) | Activity (Mus musculus [13]) | Activity (Mus musculus [14]) | Activity (Mus musculus [15]) | Activity (Mus musculus [16]) | Activity (Mus musculus [19]) | Activity (Mus musculus [20]) | Activity (Mus musculus [21]) | Activity (Mus musculus [22]) | Activity (Mus musculus [23]) | Activity (Mus musculus [25]) | Activity (Mus musculus [27]) | Activity (Mus musculus [29]) | also measured
1 | Dose-dependent effect | C[C@H]1O[C@H](O[C@H]2[C@H](O)[C@@H](O)[C@@H](O[C@H]3[C@H](O)[C@@H](O)C(O)O[C@@H]3CO)O[C@@H]2CO)[C@H](O)[C@@H](O)[C@@H]1N[C@H]1C=C(CO)[C@@H](O)[C@H](O)[C@H]1O (stereo partly drawn) [ACARBOSE] |  |  |  |  |  |  |  |  |  |  |  |  |  |  |  |  |  |  |  | Activity (Mus musculus [31]): Active; Activity (Mus musculus [32]): 6.2%; Activity (Mus musculus [33]): -0.4%; Activity (Mus musculus [34]): 6.8%; Activity (Mus musculus [35]): 0.5%
2 |  | COc1ccc(Cl)cc1C(=O)NCCc1ccc(S(=O)(=O)NC(=O)NC2CCCCC2)cc1 [GLYBURIDE] |  | -42% | -69% |  | -65% |  |  |  | -21.5% |  | 42% |  | -68% | 3.8% |  |  |  |  | -10% | 
3 | inactive | CCC/C=C1\OC(=O)C2=C1CCC=C2 [LIGUSTILIDE] | 14% | 42% | 7% | -6.3% | 25% | 25% | 17% | -16% | -15.6% | -10% | 13% | 6.5% | -8% | -14% | 17.1% | -3.5% | -12% | 2.1% | -19% | Activity (Mus musculus [36]): Dose-dependent effect; Activity (Mus musculus [28]): 40%

Row | SMILES | Activity [30] | Activity (Mus musculus [2]) | Activity (Mus musculus [4]) | Activity (Mus musculus [5]) | Activity (Mus musculus [6]) | Activity (Mus musculus [7]) | Activity (Mus musculus [9]) | Activity (Mus musculus [11]) | Activity (Mus musculus [13]) | Activity (Mus musculus [14]) | Activity (Mus musculus [15]) | Activity (Mus musculus [16]) | Activity (Mus musculus [19]) | Activity (Mus musculus [20]) | Activity (Mus musculus [21]) | Activity (Mus musculus [22]) | Activity (Mus musculus [23]) | Activity (Mus musculus [25]) | Activity (Mus musculus [27]) | Activity (Mus musculus [29]) | also measured
4 | CCCC=C1OC(=O)c2ccccc21 [(E)-BUTYLIDENEPHTHALIDE] | Dose-dependent effect | -6.9% | -9% | -41% | 3.3% | -24% | 12% | 27% | -23% | -7.4% | -9.1% | 35% | -21.7% | -42% | 3.5% | -5.2% | -18% | -0.3% | -12% | 1.5% | Activity (Mus musculus [1]): 6.4%; Activity (Mus musculus [3]): 23%; Activity (Mus musculus [8]): 2.5%; Activity (Mus musculus [10]): 19%; inhibition (Mus musculus [12]): Active; Activity (Mus musculus [17]): 7.6%; Activity (Mus musculus [18]): 6.7%; Activity (Mus musculus [24]): 16%; Activity (Mus musculus [26]): 41%; Activity (Mus musculus [28]): 20%; pIC50 (Alpha-glucosidase MAL62): 2.63; pKi (Alpha-glucosidase MAL62): 2.31
